Test results from PubChem BioAssay.

Target: Muscarinic acetylcholine receptor M4 (Homo sapiens) (UniProt P08173)
Assay: compounds altering M4/GIRK thallium flux, either direction, primary screen, M4 allosteric agonist project, cell-based, HEK293 M4/GIRK, BTC-AM (AID 625);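 further: thallium influx through GIRK channels coupled to M4 in HEK293 cells with BTC-AM dye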
Conditions: at 10 µM, actives lie on both sides;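 active means fluorescence slope after compound addition differing from the mean of all tested samples at 99.7% confidence, mostly higher but some lower; inactive means the rest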
Procedure, shortened: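 Material: M4/GIRK1/GIRK2 stable HEK293 cell line. Medium: pH 7.3 thallium assay buffer. Dosing: single compound concentration, 10 µM final. Schedule: 1 h dye loading, 2 min kinetic read. Measured by: kinetic fluorescence with BTC-AM dye. Read-out: post-addition slope, 15–24 s, of baseline-normalized fluorescence. Benchmarks: carbachol and DMSO controls.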

Muscarinic acetylcholine receptor M4 (Homo sapiens), sequence (P08173 whole entry, looked up): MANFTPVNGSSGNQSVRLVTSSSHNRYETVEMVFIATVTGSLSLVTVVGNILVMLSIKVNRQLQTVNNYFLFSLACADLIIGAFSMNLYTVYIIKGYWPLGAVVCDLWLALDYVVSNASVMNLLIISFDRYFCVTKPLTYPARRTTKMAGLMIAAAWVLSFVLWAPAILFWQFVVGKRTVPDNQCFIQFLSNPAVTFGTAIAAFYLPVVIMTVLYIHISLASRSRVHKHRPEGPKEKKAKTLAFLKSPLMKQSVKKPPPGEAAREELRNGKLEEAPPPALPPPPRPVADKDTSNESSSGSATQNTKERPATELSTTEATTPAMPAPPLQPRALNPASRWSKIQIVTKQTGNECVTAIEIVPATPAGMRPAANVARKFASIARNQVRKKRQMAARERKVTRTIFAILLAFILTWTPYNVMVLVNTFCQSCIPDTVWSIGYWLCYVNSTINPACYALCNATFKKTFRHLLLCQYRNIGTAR

Fluorescence slope, inactive:
Cc1nnc(N2CCOCC2)c2ccccc12 0.00562, CCOc1ccc2c(c1)n([O-])c1c([n+]2=O)CCCC1 0.0052, C[N+]1(CCNC(=O)/C=N/O)CCCCC1 0.00534, Cc1ccc(C(=O)NCCCNCCCNC(=O)c2ccc(C)nc2)cn1 0.00476, CCCCCOc1ccccc1C(=O)NCCCC(=O)O 0.00541, CCN(CC)c1nc(C)c2c(c1C#N)CC(C)(C)OC2 0.00447, Cn1ncc(N=Cc2ccccc2O)c1C(=O)N1CCOCC1 0.00481, CN1CCN(c2c3c(c(C#N)c4nc5ccccc5n24)CCCC3)CC1 0.00748, CC(C(=O)NC(=O)NCc1ccccc1)N1C(=O)c2ccccc2C1=O (stereo not given) 0.00457, COC(=O)c1cc(Br)c(=O)n(-c2cc(C)on2)c1 0.00456, CCOC(=O)c1[nH]c2ccc(OC)cc2c1NC(=O)CCN1CCCC(C)C1 (stereo not given) 0.00513, COc1cccc(C(=O)c2sc(NC(C)C)nc2N)c1 0.00607, CCOc1ccc(-c2nc(C#N)c(N3CCN(CC)CC3)o2)cc1 0.00446, CCC(CC)n1[nH]c(=O)cc1N 0.0051, CC1(C)Cc2nc(NCCN3CCOCC3)c(C#N)cc2CO1 0.00414, COc1ccc2nc(/N=C(\N)NC(=O)C(C)(C)C)nc(C)c2c1 0.00616, CC(C)CNc1nc2c(c(=O)n(C)c(=O)n2C)n1Cc1cccc(Br)c1 0.00519, COc1ccccc1C(=O)Nc1cc(Cl)ccc1O 0.00516, c1ccc(-n2ncc3c(N4CCCC4)ncnc32)cc1 0.00634, NC(=O)C1CCN(CCC(=O)Nc2ccc(Br)cc2)CC1 0.00492, CCCCC(=O)c1c(C)cc(C)[nH]c1=O 0.00582, C/C(NC(=O)c1cccs1)=C1\C(=O)C[C@@H]2[C@H]1C2(C)C 0.00498, CC1CCN(c2[nH]c(=S)c(C#N)c3c2CCCC3)CC1 0.00501, CCC(=O)Nc1ccc(-c2nnc(SCC(=O)NCC3CCCO3)n2C)cc1 (stereo not given) 0.0052, Cc1nnc(N2CCCCC2)c2ccccc12 0.0054, Cc1cccc(-n2ncc3c(NCCN4CCOCC4)ncnc32)c1 0.00826, N#CCCN(C(=O)c1ccco1)c1ccccc1 0.00534, N#Cc1c(N)nc(SCC(=O)NCc2ccc3c(c2)OCO3)c(C#N)c1-c1cccs1 0.00636, CCC1CC2(C)NC(=O)c3c(sc4c3CC(C)(C)OC4)N2C1=O (stereo not given) 0.00496, C=CCN=C(C)C1=C(O)CCC1=O 0.0054, Cc1ccc(-n2ncc3c(NCc4cccnc4)ncnc32)c(C)c1 0.00518, Clc1ccc(COc2ccccn2)c(Cl)c1 0.00573, Cc1cc(=O)oc(C)c1C(=O)Nc1ccc2nsnc2c1 0.00564, O=C(C1CCCCC1)N1CCCn2c1nc1ccccc12 0.00633, CCc1nc(NCC2CCCO2)c(C#N)c2c1COC(C)(C)C2 (stereo not given) 0.00695, CCc1nc(N2CCOCC2)c(C#N)c2c1CCCC2 0.00431, CCc1cc(=O)oc2cc(C)c(CN3CCCC(C)C3)c(O)c12 (stereo not given) 0.00473, C=CCN=C(NC#N)SCCc1ccccc1 0.00676, CCN(CC)CCN1C(=O)c2ccccc2NC1c1cc(OC)c(OC)c(OC)c1 (stereo not given) 0.00441, COc1ccc(C2C(C#N)=C(N)Oc3cc(C)n(CCN4CCOCC4)c(=O)c32)cc1OC (stereo not given) 0.00521
